Test results published in ChEMBL document CHEMBL4842338, “System-oriented optimization of multi-target 2,6-diaminopurine derivatives: Easily accessible broad-spectrum antivirals active against flaviviruses, influenza virus and SARS-CoV-2” (Eur J Med Chem, 2021).
Calls of active or inactive are those of the source. The calls are words filed in the database; no cut-off is given here.

Assays:
[1] = Selectivity index, ratio of CC50 for human A549 cells to IC50 for Influenza A Puerto Rico/8/34/H1N1 infected in human A549 cells; assay type: toxicity, cell-based; conditions: read-out: Selectivity Index
Method in brief: (§1)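 MDCK or A549 cells (2.5 × 10⁵/well) infected with A/Puerto Rico/8/34 H1N1 for 1 h at 37 °C, then washed. Compound (0.5–20 μM) added in 2% FBS medium for 24 h, with DMSO final ≤0.2%. Virus in supernatants read by hemagglutination. CC₅₀ by MTT (2 × 10⁴ cells/well, same concentrations, 24 h, absorbance 570 nm). SI = CC₅₀/IC₅₀.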

[2] = biological target: Src (Proto-oncogene tyrosine-protein kinase Src) (Homo sapiens, UniProt P12931); experiment: Inhibition of human recombinant N terminal His6 tagged full length Src assessed as residual activity at 5 uM using KVEKIGEGTYGVVYK as a substrate in the presence of NP-40 incubated for 10 mins by scintillation counting analysis relative to control; conditions: probe KVEKIGEGTYGVVYK, read-out: Activity
Chain of Src (Proto-oncogene tyrosine-protein kinase Src) (P12931 2-536 limits assumed): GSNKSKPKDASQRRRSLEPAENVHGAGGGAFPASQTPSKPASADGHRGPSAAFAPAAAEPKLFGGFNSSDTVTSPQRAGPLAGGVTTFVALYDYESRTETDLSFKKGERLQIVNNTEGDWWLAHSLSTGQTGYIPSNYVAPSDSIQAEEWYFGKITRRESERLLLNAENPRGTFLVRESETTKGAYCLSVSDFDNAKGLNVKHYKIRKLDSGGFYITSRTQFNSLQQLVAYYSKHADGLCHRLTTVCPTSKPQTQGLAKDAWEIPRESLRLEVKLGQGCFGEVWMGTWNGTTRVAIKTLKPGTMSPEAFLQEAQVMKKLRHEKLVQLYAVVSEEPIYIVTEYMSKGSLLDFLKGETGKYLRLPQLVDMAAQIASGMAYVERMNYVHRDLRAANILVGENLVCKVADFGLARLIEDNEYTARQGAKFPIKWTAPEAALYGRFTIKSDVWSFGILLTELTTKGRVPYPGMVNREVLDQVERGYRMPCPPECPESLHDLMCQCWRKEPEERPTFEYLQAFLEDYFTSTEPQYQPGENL
Method in brief: (§2)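 Compounds at fixed 5 μM; 10–50 ng kinase, substrate and NP-40/BSA per supplementary table, 10 μL at 30 °C for 10 min in low-binding tubes. Reactions spotted on filter, dried, scintillation counted. Mean ± SD of two independent experiments.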

[3] = test system: MDCK; experiment: Cytotoxicity against MDCK cells assessed as reduction in cell viability measured after 24 hrs by MTT assay; assay type: cell-based, Canis lupus familiaris; conditions: dog, mdck, 24 h
[4] = Inhibition of full length ZIKA virus NS5 RNA dependent RNA polymerase incubated for 10 mins by picogreen staining based fluorescent analysis (Rvb= 1+/-0.2 uM)
[5] = Selectivity index, ratio of CC50 for human Huh-7 cells to IC50 for Dengue virus serotype 2 New Guinea C infected in pre-seeded Huh-7 cells assessed as inhibition of viral replication incubated for 72 hrs by immunodetection based secondary yield reduction assay; assay type: toxicity, cell-based; conditions: read-out: Selectivity Index
[6] = biological target: Fyn (Tyrosine-protein kinase Fyn) (Homo sapiens, UniProt P06241); experiment: Inhibition of human recombinant N terminal His6 tagged full length Fyn assessed as residual activity at 5 uM using […] as a substrate in the presence of NP-40 incubated for 10 mins by scintillation counting analysis relative to control; conditions: probe […], read-out: Activity; method in brief: as §2
Chain of Fyn (Tyrosine-protein kinase Fyn) (P06241 whole entry): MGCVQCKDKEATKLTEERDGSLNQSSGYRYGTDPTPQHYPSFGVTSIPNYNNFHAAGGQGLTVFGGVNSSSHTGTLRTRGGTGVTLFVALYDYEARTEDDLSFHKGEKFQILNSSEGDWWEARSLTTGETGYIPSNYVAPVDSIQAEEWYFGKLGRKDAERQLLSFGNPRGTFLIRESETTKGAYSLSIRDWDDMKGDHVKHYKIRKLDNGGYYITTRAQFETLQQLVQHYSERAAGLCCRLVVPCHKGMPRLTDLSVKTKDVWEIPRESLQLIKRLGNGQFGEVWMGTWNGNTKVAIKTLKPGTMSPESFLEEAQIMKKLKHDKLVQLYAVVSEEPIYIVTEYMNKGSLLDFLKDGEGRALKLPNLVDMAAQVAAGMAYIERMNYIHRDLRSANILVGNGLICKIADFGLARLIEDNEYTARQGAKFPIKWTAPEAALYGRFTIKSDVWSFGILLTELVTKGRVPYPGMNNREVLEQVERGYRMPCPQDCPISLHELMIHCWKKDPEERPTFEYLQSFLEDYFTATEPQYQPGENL

[7] = test system: Influenza A virus; experiment: Antiviral activity against Influenza A Puerto Rico/8/34/H1N1 infected in human A549 cells assessed as inhibition of viral replication after 24 hrs by hemagglutination assay; assay type: functional, organism-based; conditions: A/Puerto Rico/8/1934(H1N1), A549, 24 h
[8] = biological target: CDK9/cyclin T1 (Homo sapiens, UniProt P50750); experiment: Inhibition of human full length CDK9/ His-tagged cT1 assessed as residual activity at 5 uM using CDKtide as a substrate in the presence of BSA incubated for 10 mins by scintillation counting analysis relative to control; assay type: protein-complex assay; conditions: full length CDK9/His-tagged cyclin T1 complex, probe CDKtide, read-out: Activity; method in brief: as §2
Chain of CDK9/cyclin T1 (O60563 whole entry): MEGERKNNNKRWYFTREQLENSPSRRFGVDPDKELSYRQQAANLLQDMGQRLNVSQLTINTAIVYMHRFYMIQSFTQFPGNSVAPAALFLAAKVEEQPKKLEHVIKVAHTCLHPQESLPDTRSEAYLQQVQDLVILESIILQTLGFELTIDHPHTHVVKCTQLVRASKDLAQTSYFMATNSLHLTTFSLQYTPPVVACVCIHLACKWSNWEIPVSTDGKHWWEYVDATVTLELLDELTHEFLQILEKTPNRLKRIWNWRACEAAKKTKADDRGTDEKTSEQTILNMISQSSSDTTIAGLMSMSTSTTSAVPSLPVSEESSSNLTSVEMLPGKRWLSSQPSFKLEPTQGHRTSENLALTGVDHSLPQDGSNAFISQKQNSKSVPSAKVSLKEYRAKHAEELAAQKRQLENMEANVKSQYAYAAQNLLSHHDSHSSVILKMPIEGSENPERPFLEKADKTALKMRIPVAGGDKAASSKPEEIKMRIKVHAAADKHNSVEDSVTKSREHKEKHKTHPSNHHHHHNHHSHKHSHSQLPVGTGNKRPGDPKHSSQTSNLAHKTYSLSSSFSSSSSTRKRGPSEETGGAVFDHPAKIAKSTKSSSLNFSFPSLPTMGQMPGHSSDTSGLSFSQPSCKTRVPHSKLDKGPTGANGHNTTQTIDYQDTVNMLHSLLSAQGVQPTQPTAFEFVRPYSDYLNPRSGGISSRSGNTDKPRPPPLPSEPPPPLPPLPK
Chain of CDK9/cyclin T1 (P50750 whole entry): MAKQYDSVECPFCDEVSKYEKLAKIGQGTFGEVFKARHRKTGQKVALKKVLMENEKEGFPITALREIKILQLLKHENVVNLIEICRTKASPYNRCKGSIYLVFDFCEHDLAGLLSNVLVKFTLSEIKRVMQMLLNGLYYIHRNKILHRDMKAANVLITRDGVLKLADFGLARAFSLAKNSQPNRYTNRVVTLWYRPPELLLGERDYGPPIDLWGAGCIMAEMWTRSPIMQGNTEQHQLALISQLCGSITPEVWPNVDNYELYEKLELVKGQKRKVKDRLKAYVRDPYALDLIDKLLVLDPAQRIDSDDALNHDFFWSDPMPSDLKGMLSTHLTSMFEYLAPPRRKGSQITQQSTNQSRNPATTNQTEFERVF

[9] = test system: Influenza A virus; experiment: Antiviral activity against Influenza A Puerto Rico/8/34/H1N1 infected in MDCK cells assessed as inhibition of viral replication measured in supernatants of infected cells after 24 hrs by hemagglutination assay; assay type: functional, organism-based; conditions: A/Puerto Rico/8/1934(H1N1)
[10] = Inhibition of full length ZIKV NS5-MTase domain using 7MeGpppAC4 as a substrate incubated for 30 mins by filter binding assay; set-up: species or system Zika virus
[11] = Selectivity index, ratio of CC50 for human Huh-7 cells to IC50 for Zika virus H/PF/2013 infected in pre-seeded Huh-7 cells assessed as inhibition of viral replication incubated for 72 hrs by immunodetection based secondary yield reduction assay; assay type: toxicity, cell-based; conditions: read-out: Selectivity Index
[12] = test system: Zika virus; experiment: Antiviral activity against Zika virus H/PF/2013 infected in pre-seeded Huh-7 cells assessed as inhibition of viral replication incubated for 72 hrs by immunodetection based secondary yield reduction assay; assay type: functional, organism-based; conditions: H/PF/2013, Huh-7, 72 h
[13] = test system: A549; experiment: Cytotoxicity against human A549 cells assessed as reduction in cell viability measured after 24 hrs by MTT assay; assay type: cell-based; conditions: a549, 24 h
[14] = Cytotoxicity against human Huh-7 cells assessed as reduction in cell viability by Celltiter-Glo luminescent cell viability assay; assay type: cell-based; conditions: Huh-7 cells
Method in brief: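 Compound-exposed cells assessed by CellTiter-Glo luminescence versus DMSO control; CC50 from dose-response.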

[15] = Inhibition of DENV NS5-MTase domain using GpppA2'OMe-RNA74 as a substrate incubated for 30 mins by filter binding assay; set-up: species or system dengue virus type 2
Method in brief: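 MTase (1 μM) incubated with increasing inhibitor in 40 mM Tris-HCl pH 7.5, 5 mM DTT, 10 μM AdoMet ([3H]-labelled), 0.5 μM GpppA2′OMe-RNA74 substrate, 30 °C for 30 min; stopped in ice-cold 100 μM AdoHcy; DEAE filter binding, scintillation counting.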

[16] = biological target: Abl (Tyrosine-protein kinase ABL1) (Homo sapiens, UniProt P00519); experiment: Inhibition of human recombinant N terminal His6 tagged Abl (27 to end residue) assessed as residual activity at 5 uM using KKGEAIYAADFA-NH2 as a substrate in the presence of NP-40 incubated for 10 mins by scintillation counting analysis relative to control; conditions: probe KKGEAIYAADFA-NH2, read-out: Activity; method in brief: as §2
Chain of Abl (Tyrosine-protein kinase ABL1) (P00519 whole entry): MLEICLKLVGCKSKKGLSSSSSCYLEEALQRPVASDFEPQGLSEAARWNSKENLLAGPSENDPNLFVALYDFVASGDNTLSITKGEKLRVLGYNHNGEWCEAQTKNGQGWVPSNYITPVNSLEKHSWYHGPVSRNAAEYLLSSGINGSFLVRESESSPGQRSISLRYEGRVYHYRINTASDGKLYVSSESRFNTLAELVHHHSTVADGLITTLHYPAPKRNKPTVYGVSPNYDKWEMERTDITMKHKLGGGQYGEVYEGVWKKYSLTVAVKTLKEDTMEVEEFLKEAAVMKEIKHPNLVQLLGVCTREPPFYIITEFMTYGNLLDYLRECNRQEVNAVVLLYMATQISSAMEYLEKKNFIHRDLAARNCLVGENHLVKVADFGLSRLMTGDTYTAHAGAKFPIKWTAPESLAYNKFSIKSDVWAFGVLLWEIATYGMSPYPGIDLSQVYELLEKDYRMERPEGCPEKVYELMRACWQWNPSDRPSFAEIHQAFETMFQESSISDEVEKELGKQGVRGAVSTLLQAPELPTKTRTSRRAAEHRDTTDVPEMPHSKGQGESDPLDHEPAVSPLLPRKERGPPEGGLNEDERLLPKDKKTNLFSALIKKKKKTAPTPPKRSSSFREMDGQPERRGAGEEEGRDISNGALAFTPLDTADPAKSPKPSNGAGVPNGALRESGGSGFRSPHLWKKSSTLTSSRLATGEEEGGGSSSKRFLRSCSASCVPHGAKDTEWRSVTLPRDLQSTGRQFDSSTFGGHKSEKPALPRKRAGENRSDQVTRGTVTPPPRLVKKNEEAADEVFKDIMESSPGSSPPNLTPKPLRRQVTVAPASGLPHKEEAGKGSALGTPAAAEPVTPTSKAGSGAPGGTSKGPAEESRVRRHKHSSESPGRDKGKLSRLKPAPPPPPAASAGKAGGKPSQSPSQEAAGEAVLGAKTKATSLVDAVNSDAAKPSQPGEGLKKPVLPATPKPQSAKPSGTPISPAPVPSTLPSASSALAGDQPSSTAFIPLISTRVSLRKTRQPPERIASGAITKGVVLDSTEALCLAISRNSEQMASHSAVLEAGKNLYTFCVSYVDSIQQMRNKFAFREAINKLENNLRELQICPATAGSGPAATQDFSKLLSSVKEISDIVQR

[17] = Inhibition of Dengue virus 2 […] RNA dependent RNA polymerase incubated for 10 mins by picogreen staining based fluorescent analysis (Rvb= 0.27+/-0.03 uM); set-up: species or system dengue virus type 2
[18] = test system: dengue virus type 2; experiment: Antiviral activity against Dengue virus serotype 2 New Guinea C infected in pre-seeded Huh-7 cells assessed as inhibition of viral replication incubated for 72 hrs by immunodetection based secondary yield reduction assay; assay type: functional, organism-based; conditions: Dengue virus, New Guinea C, Huh-7, 72 h; read-out: IC50
[19] = Selectivity index, ratio of CC50 for MDCK cells to IC50 for Influenza A Puerto Rico/8/34/H1N1 infected in MDCK cells; assay type: toxicity, cell-based; conditions: dog, read-out: Selectivity Index; method in brief: as §1
[20] = Inhibition of full length Dengue virus 2 NS5 RNA dependent RNA polymerase incubated for 10 mins by picogreen staining based fluorescent analysis (Rvb= 0.32+/-0.05 uM); set-up: species or system dengue virus type 2
[21] = biological target: PIK3CA (Phosphatidylinositol 4,5-bisphosphate 3-kinase catalytic subunit alpha isoform) (Homo sapiens, UniProt P42336); experiment: Inhibition of human full length PIK3CA assessed as residual activity at 5 uM using PI:PS (1:3) as a substrate incubated for 10 mins by scintillation counting analysis relative to control; conditions: full length PIK3CA enzyme, probe PI:PS (1:3), read-out: Activity
Chain of PIK3CA (Phosphatidylinositol 4,5-bisphosphate 3-kinase catalytic subunit alpha isoform) (P42336 whole entry, canonical isoform): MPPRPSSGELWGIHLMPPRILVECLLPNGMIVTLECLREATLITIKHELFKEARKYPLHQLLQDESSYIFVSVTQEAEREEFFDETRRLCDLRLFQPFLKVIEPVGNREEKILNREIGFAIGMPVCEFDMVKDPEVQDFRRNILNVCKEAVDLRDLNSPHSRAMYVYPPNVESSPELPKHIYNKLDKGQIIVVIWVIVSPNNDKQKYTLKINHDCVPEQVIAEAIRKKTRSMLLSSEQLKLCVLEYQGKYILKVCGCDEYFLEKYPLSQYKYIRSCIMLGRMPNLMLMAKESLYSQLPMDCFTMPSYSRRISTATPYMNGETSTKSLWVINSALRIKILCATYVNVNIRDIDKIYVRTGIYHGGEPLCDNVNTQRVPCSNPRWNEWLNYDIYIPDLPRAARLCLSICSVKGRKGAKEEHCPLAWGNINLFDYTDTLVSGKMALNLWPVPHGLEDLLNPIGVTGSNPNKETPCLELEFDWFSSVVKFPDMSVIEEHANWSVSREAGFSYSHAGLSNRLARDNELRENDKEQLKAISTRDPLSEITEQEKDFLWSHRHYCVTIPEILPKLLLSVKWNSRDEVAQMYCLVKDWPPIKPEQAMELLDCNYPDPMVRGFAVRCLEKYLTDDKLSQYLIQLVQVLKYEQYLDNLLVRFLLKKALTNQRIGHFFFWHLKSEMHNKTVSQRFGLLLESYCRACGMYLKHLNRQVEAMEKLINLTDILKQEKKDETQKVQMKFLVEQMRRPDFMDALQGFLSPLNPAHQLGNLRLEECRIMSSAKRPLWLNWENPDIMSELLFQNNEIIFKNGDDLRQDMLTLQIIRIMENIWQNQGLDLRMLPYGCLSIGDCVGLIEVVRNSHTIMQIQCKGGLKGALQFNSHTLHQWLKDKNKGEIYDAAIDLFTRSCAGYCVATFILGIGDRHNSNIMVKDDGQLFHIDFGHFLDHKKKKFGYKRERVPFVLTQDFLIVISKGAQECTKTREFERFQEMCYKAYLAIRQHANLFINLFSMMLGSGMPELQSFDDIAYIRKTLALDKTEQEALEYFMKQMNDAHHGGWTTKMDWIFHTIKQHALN
Method in brief: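 Radiometric kinase reaction with 10–50 ng enzyme and compound fixed at 5 μM, 10 μL at 30 °C for 10 min. Reactions spotted on filter and counted by scintillation. Residual activity is the mean ± SD of two independent experiments.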

[22] = test system: Zika virus; experiment: Antiviral activity against Zika virus H/PF/2013 infected in pre-seeded Huh-7 cells assessed as inhibition of viral replication incubated for 72 hrs by immunodetection based direct yield reduction assay; assay type: functional, organism-based; conditions: H/PF/2013, Huh-7, 72 h
Method in brief: (§3)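 Direct yield reduction in Huh7 cells (7000/well), infected with 50 TCID₅₀ of DENV or ZIKV, or 25 TCID₅₀ of WNV. Adsorption 1 h at 37 °C, then virus removed and serial compound dilutions added. Incubated 72 h (DENV, ZIKV) or 48 h (WNV). Viral antigen immunodetected on the monolayer. IC₅₀ by non-linear regression, mean of three experiments. SI = CC₅₀ (Huh7, CellTiter-Glo luminescence)/IC₅₀.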

[23] = Selectivity index, ratio of CC50 for human Huh-7 cells to IC50 for West Nile virus lineage 1 (Italy/2009) infected in pre-seeded Huh-7 cells assessed as inhibition of viral replication incubated for 48 hrs by immunodetection based direct yield reduction assay; assay type: toxicity, cell-based; conditions: read-out: Selectivity Index; method in brief: as §3
[24] = test system: dengue virus type 2; experiment: Antiviral activity against Dengue virus serotype 2 New Guinea C infected in pre-seeded Huh-7 cells assessed as inhibition of viral replication incubated for 72 hrs by immunodetection based direct yield reduction assay; assay type: functional, organism-based; conditions: Dengue virus, New Guinea C, Huh-7, 72 h; read-out: IC50
[25] = test system: Huh-7; experiment: Effect on formation of DENV replication complex in human Huh-7 cells assessed as reduction in NS5 translocation into nucleus at 100 uM measured after 16 to 24 hrs by DAPI staining based confocal microscopy analysis; assay type: functional, cell-based; conditions: time 16-24 hrs
Method in brief: (§4)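 Huh-7 cells (1 × 10⁴) on coverslips infected with DENV-2 (MOI 0.05), treated (100 or 50 μM as listed), fixed in 4% paraformaldehyde at 8, 12, 16, 24 h; anti-NS3/anti-NS5 with Alexa 488/568 secondaries, DAPI; confocal, 5 random fields at 40×; % positive cells; 2-way ANOVA with Dunnett.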

[26] = test system: West Nile virus; experiment: Antiviral activity against West Nile virus lineage 1 (Italy/2009) infected in pre-seeded Huh-7 cells assessed as inhibition of viral replication incubated for 48 hrs by immunodetection based plaque reduction assay; assay type: functional, organism-based; conditions: Huh-7, 48 h
[27] = test system: Huh-7; experiment: Effect on formation of DENV replication complex in human Huh-7 cells assessed as reduction in expression of NS3 at 100 uM measured after 8 to 24 hrs by DAPI staining based confocal microscopy analysis; assay type: functional, cell-based; conditions: time 8-24 hrs; method in brief: as §4
[28] = test system: West Nile virus; experiment: Antiviral activity against West Nile virus lineage 1 (Italy/2009) infected in pre-seeded Huh-7 cells assessed as inhibition of viral replication incubated for 48 hrs by immunodetection based direct yield reduction assay; assay type: functional, organism-based; conditions: West Nile virus, lineage 1 (Italy/2009), Huh-7, 48 h; read-out: IC50
[29] = Selectivity index, ratio of CC50 for human Huh-7 cells to IC50 for Zika virus H/PF/2013 infected in pre-seeded Huh-7 cells assessed as inhibition of viral replication incubated for 72 hrs by immunodetection based plaque reduction assay; assay type: toxicity, cell-based; conditions: read-out: Selectivity Index
[30] = test system: Huh-7; experiment: Effect on formation of DENV replication complex in human Huh-7 cells assessed as reduction in expression of NS5 at 100 uM measured after 8 to 24 hrs by DAPI staining based confocal microscopy analysis; assay type: functional, cell-based; conditions: time 8-24 hrs; method in brief: as §4
[31] = Selectivity index, ratio of CC50 for human Huh-7 cells to IC50 for Dengue virus serotype 2 New Guinea C infected in pre-seeded Huh-7 cells assessed as inhibition of viral replication incubated for 72 hrs by immunodetection based plaque reduction assay; assay type: toxicity, cell-based; conditions: read-out: Selectivity Index
[32] = Selectivity index, ratio of CC50 for human Huh-7 cells to IC50 for West Nile virus lineage 1 (Italy/2009) infected in pre-seeded Huh-7 cells assessed as inhibition of viral replication incubated for 48 hrs by immunodetection based plaque reduction assay; assay type: toxicity, cell-based; conditions: read-out: Selectivity Index
[33] = test system: Huh-7; experiment: Effect on formation of DENV replication complex in human Huh-7 cells assessed as reduction NS3 translocation into cytoplasm at 100 uM measured after 16 to 24 hrs by DAPI staining based confocal microscopy analysis; assay type: functional, cell-based; conditions: time 16-24 hrs; method in brief: as §4
[34] = Selectivity index, ratio of CC50 for human Huh-7 cells to IC50 for Zika virus H/PF/2013 infected in pre-seeded Huh-7 cells assessed as inhibition of viral replication incubated for 72 hrs by immunodetection based direct yield reduction assay; assay type: toxicity, cell-based; conditions: read-out: Selectivity Index; method in brief: as §3
[35] = test system: Zika virus; experiment: Antiviral activity against Zika virus H/PF/2013 infected in pre-seeded Huh-7 cells assessed as inhibition of viral replication incubated for 72 hrs by immunodetection based plaque reduction assay; assay type: functional, organism-based; conditions: H/PF/2013, Huh-7, 72 h
[36] = Selectivity index, ratio of CC50 for human Huh-7 cells to IC50 for Dengue virus serotype 2 New Guinea C infected in pre-seeded Huh-7 cells assessed as inhibition of viral replication incubated for 72 hrs by immunodetection based direct yield reduction assay; assay type: toxicity, cell-based; conditions: read-out: Selectivity Index; method in brief: as §3

SMILES: Fc1cccc(Nc2nc(NCCOc3ccccc3)nc3[nH]cnc23)c1
- selectivity ratio [1]: 2.8
- activity at 10 min, 5 µM [2]: 45%
- CC50 [3]: 77 µM
- IC50 [4]: 18.9 µM
- selectivity ratio at 72 h [5]: 17
- activity at 10 min, 5 µM [6]: > 98%
- IC50 [7]: 20.8 µM
- activity at 10 min, 5 µM [8]: 87%
- IC50 [9]: 14 µM
- IC50 [10]: Not Active
- selectivity ratio at 72 h [11]: 68
- IC50 [12]: 2.9 µM
- CC50 [13]: 58 µM
- CC50 [14]: 200 µM
- IC50 [15]: Not Active
- activity at 10 min, 5 µM [16]: 54%
- IC50 [17]: 31.2 µM
- IC50 [18]: 12 µM
- selectivity ratio [19]: 5.5
- IC50 [20]: > 100 µM
- activity at 10 min, 5 µM [21]: 69%

SMILES: CC(C)OC(=O)[C@H](C)N[P@](=O)(OC[C@H]1O[C@@H](n2ccc(=O)[nH]c2=O)[C@](C)(F)[C@@H]1O)Oc1ccccc1 [SOFOSBUVIR]
- IC50 [22]: 2.7 µM
- selectivity ratio at 48 h [23]: 117
- selectivity ratio at 72 h [5]: 42
- IC50 [24]: 4.6 µM
- Activity [25]: Active
- IC50 [26]: 1.2 µM
- selectivity ratio at 72 h [11]: 62
- IC50 [12]: 3.2 µM
- Activity [27]: Active
- CC50 [14]: 200 µM
- IC50 [28]: 1.7 µM
- selectivity ratio at 72 h [29]: 100
- Activity [30]: Active
- selectivity ratio at 72 h [31]: 50
- IC50 [18]: 4.7 µM
- selectivity ratio at 48 h [32]: 166
- Activity [33]: inactive
- selectivity ratio at 72 h [34]: 74
- IC50 [35]: 2 µM
- selectivity ratio at 72 h [36]: 43
